Columns and labels:
Test in all cases: MTT assay, cytotoxicity/growth inhibition
A549 (lung carcinoma) = assay type: cell-based, human; conditions: for inhibition at 20 µM: A549, 48 h, read-out: Cytotoxic Activity (% Growth Inhibition), A549, 20 μM concentration, MTT, 48 h
In short: (§1)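 Cells were grown in RPMI (A549, HCT-116, PC-3) or DMEM (MCF-7) with 10% FBS at 37 °C and 5% CO2. Seeding per well was […] and PC-3 8 × 10^4 cells. […] MTT 250 μg/mL, 4 h; DMSO; A570; triplicate; mean ± SE.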

[1] = tested on: HCT-116 (colon carcinoma); assay type: cell-based; conditions: Homo sapiens; for inhibition at 20 µM: HCT-116, 48 h, read-out: Cytotoxic Activity (% Growth Inhibition)
In short: as §1

MCF-7 (breast carcinoma) = assay type: cell-based; conditions: Homo sapiens; for inhibition at 20 µM: MCF7, 48 h, read-out: Cytotoxic Activity (% Growth Inhibition)
In short: as §1

[2] = tested on: PC-3 (prostate carcinoma); assay type: cell-based; conditions: Homo sapiens; for inhibition at 20 µM: 48 h, read-out: Cytotoxic Activity (% Growth Inhibition)
In short: as §1

SMILES: CCCCCCCCCC(=O)OCC1=CCC2[C@]3(C)COC(c4ccccc4)O[C@@H]3CC[C@@]2(C)[C@@H]1/C=C/C1=CCOC1=O (stereo partly drawn) [Compound 8x, ((4aR,6aR,7S,10bR)-6a,10b-Dimethyl-7-((E)-2-(2-oxo-2,5-dihydrofuran-3-yl)vinyl)-3-phenyl-4a,5,6,6a,7,10,10a,10b-octahydro-1H-naphtho[2,1-d][1,3]dioxin-8-yl)methyl Decanoate]
- inhibition at 20 µM (A549 (lung carcinoma); Homo sapiens): 49.7 ± 0.79%
- inhibition at 20 µM [1]: 50.1 ± 0.4%
- inhibition at 20 µM (MCF-7 (breast carcinoma)): 45 ± 0.98%
- inhibition at 20 µM [2]: 39 ± 0.24%

SMILES: C[C@@]12COC(c3ccccc3)O[C@@H]1CC[C@]1(C)C2CC=C(COC(=O)c2ccccc2)[C@H]1/C=C/C1=CCOC1=O (stereo partly drawn) [Compound 8a, ((4aR,6aR,7S,10bR)-6a,10b-Dimethyl-7-((E)-2-(2-oxo-2,5-dihydrofuran-3-yl)vinyl)-3-phenyl-4a,5,6,6a,7,10,10a,10b-octahydro-1H-naphtho[2,1-d][1,3]dioxin-8-yl)methyl Benzoate]
- Cytotoxic Activity (% Growth Inhibition) (A549 (lung carcinoma); A549, 20 μM concentration, MTT, 48 h, 20 µM): 72.82 ± 0.05%
- IC50 (A549 (lung carcinoma); Homo sapiens, A549): 10.6 µM
- inhibition at 20 µM (A549 (lung carcinoma); Homo sapiens): 72%
- IC50 ([1]; HCT-116): > 20 µM
- inhibition at 20 µM [1]: 21.12 ± 0.19%
- IC50 (MCF-7 (breast carcinoma); MCF7): > 20 µM
- inhibition at 20 µM (MCF-7 (breast carcinoma)): 9.68 ± 0.14%
- IC50 [2]: > 20 µM
- inhibition at 20 µM [2]: 0%

SMILES: C[C@]1(CO)C2CC=C(COC(=O)Cc3ccc(Cl)cc3)[C@@H](/C=C/C3=CCOC3=O)[C@]2(C)CC[C@H]1O (stereo partly drawn) [Compound 9q, ((1S,5R,6R,8aR)-6-Hydroxy-5-(hydroxymethyl)-5,8a-dimethyl-1-((E)-2-(2-oxo-2,5-dihydrofuran-3-yl)vinyl)-1,4,4a,5,6,7,8,8a-octahydronaphthalen-2-yl)methyl 2-(4-Chlorophenyl)acetate]
- inhibition at 20 µM (A549 (lung carcinoma); Homo sapiens): 47.2 ± 0.85%
- inhibition at 20 µM [1]: 19.3 ± 0.97%
- inhibition at 20 µM (MCF-7 (breast carcinoma)): 28 ± 0.87%
- inhibition at 20 µM [2]: 38 ± 0.96%

SMILES: C[C@]1(CO)C2CC=C(COC(=O)Cc3ccc(I)cc3)[C@@H](/C=C/C3=CCOC3=O)[C@]2(C)CC[C@H]1O (stereo partly drawn) [Compound 9r, ((1S,5R,6R,8aR)-6-Hydroxy-5-(hydroxymethyl)-5,8a-dimethyl-1-((E)-2-(2-oxo-2,5-dihydrofuran-3-yl)vinyl)-1,4,4a,5,6,7,8,8a-octahydronaphthalen-2-yl)methyl 2-(4-Iodophenyl)acetate]
- inhibition at 20 µM (A549 (lung carcinoma); Homo sapiens): 2.4 ± 0.19%
- inhibition at 20 µM [1]: 27.2 ± 0.48%
- inhibition at 20 µM (MCF-7 (breast carcinoma)): 12 ± 0.96%
- inhibition at 20 µM [2]: 10.6 ± 0.22%
